High-throughput results (PubChem BioAssay)
An excerpt weighted towards active compounds, which were near 4.3% of everything screened.
TAAR1 antagonist – antagonists of human TAAR1 | actives 1.5% (n = 360,000) | inhibition, % at 3 µM | Q96RJ0 | CHO RD-HGA16 TAAR1, Fluo-8 calcium fluorescence, antagonist;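 active means inhibition above a per-plate cutoff, the mean inhibition of test compounds on that plate plus 3 SD, cut at about 49% in these data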;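 further: 0% = DMSO plus EC80 beta-PEA response and 100% = DMSO alone without agonist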
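Material: CHO RD-HGA16 cells bearing hTAAR1; compound dosing: one-point dosing, 3 µM nominal final; schedule: dye loading 75 min at 37 °C, then 30 min room temperature; measured by: calcium fluorescence with Fluo-8; control set: vehicle and agonist controls; replication: n of 1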
MC4R antagonist – human MC4R antagonism in cAMP assay | actives 0.48% (n = 360,000) | MC4R-expressing cells, MTII-stimulated cAMP, LANCE TR-FRET | inhibition, % at 6.5 µM | AID 540295 | P32245;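 active means inhibition above its plate's cutoff, the mean of tested wells on that plate plus 3 SD, cut at about 29% in these data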;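 further: 0% = Melanotan II alone and 100% = Melanotan II plus saturating MCL0020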
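Test system: U2OS cells stably expressing human melanocortin 4 receptor (MC4R); also added: Melanotan II challenge; compound: 6.5 µM single dose; timing: 30-min compound preincubation, 1-h Melanotan II challenge, 1-h detection, room temperature; signal: Eu-cAMP/anti-cAMP TR-FRET, emission 671 nm; repeats: one well per compound, no replicates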
TAAR1 agonist – agonists of human TAAR1; Q96RJ0; CHO RD-HGA16 TAAR1, Fluo-8 calcium fluorescence; vehicle wells 0%, saturating PEA agonist 100%; activation, % at 3 µM; actives 0.99% (n = 360,000); AID 624467;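 active means activation above the mean activation of all test compounds in the run plus 3 SD, cut at about 38% in these data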
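Signal – calcium-sensitive Fluo-8 signal, excitation 470-495, emission 515-575 nm · System – RD-HGA16 (CHO) cells co-expressing Gα16 and hTAAR1 · Incubation – 17-24 h seeding, 75 min 37 °C dye, 30 min RT · Compound dosing – 3 µM single concentration · Repeats – no replicates (n 1)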
MC4R ag barr – activates human MC4R beta-arrestin recruitment. U2OS MC4R beta-arrestin complementation, luminescence; percent of melanotan II response, DMSO zero. activation, % at 8.9 µM. actives 0.98% (n = 360,000). AID 540308;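 active means activation above a per-plate cutoff, the mean activation of sample wells on that plate plus 3 SD, cut at about 8% in these data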
Beta2AR agonist – activates human beta-2 adrenergic receptor causing internalization. actives 0.43% (n = 340,000). P07550. response, % (test concentration not listed). Am2.2-beta2AR cells, FAP receptor internalization, flow cytometry;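 active means response above a set limit, near 3 SD of response in nonfluorescent compounds, cut at about 42% in these data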
m5-HT2A agonist – mouse HTR2A agonism via beta-arrestin recruitment | activation, % at 7.6 µM | CHO-K1 mHTR2A beta-arrestin complementation, luminescence; percent of 30 µM serotonin response | actives 0.66% (n = 360,000) | P35363;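 active means activation above a run cutoff, the mean activation of all tested compounds plus 3 SD, cut at about 14% in these data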;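 further: 0% = plate median of compound wells and 100% = 30 µM serotonin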
Target sequence (P35363 whole entry, looked up): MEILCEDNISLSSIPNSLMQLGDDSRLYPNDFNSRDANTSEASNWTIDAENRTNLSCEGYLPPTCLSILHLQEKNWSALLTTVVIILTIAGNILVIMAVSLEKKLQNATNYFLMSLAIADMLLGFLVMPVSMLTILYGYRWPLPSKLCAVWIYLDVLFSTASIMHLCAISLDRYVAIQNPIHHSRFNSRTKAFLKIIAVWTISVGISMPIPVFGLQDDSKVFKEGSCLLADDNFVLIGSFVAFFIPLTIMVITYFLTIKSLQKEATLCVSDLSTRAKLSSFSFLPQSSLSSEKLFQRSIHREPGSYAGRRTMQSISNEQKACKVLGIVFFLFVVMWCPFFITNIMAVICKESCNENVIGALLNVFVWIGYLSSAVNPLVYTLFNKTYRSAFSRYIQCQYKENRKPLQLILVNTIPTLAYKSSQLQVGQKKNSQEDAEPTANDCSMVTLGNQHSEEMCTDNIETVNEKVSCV
TAAR1 ag conf – human TAAR1 agonism, confirmed. activation, % at 3 µM. shares compounds with TAAR1 agonist. CHO RD-HGA16 TAAR1, Fluo-8 calcium fluorescence; scaled: DMSO 0%, maximal phenethylamine 100%. actives 82% (n = 2,400);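 active means activation above a cutoff set at the run's mean compound activation plus 3 SD, cut at about 39% in these data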
Ga16 ag counter – nonselective agonism, TAAR1 counter-screen; CHO-Ga16 parental, Fluo-8 calcium fluorescence; normalized to maximal ATP response, DMSO zero; actives 50% (n = 2,400); activation, % at 3 µM; shares compounds with TAAR1 agonist;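 active means activation above the run cutoff, the mean activation over all tested wells plus 3 SD, cut at about 12% in these data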;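 further: 0% = DMSO wells and 100% = maximal ATP response on the peak over basal ratio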
TAAR1 desens – counter-screen for human TAAR1 agonists: agonists that desensitize TAAR1; inhibition, % at 3 µM; CHO RD-HGA16 hTAAR1, Fluo-8 calcium, beta-PEA response inhibition; actives 46% (n = 2,400); shares compounds with TAAR1 agonist;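 active means inhibition above the run cutoff, the mean inhibition of all test compounds plus 3 SD, cut at about 49% in these data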;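 further: beta-PEA stimulus applied at its EC80; loss of beta-PEA calcium signal after compound pretreatment read as receptor desensitization; 0% = DMSO with beta-PEA at EC80 and 100% = DMSO alone without agonist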
Ga16 antag count – nonselective Ga16 antagonism, counter-screen; AID 651952; inhibition, % at 3 µM; CHO-Ga16 ATP-induced calcium, Fluo-8 fluorescence; actives 39% (n = 2,400); shares compounds with TAAR1 agonist;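 active means inhibition above the plate's mean compound inhibition plus 3 SD, computed per plate, cut at about 22% in these data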;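 further: 0% = EC80 ATP with DMSO and 100% = DMSO wells without ATP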
* hit, by the source's call.

What do the screens show for `CC1(c2nnnn2-c2ccc3c(c2)OCCO3)CCC(=O)N1CCCn1ccnc1` (configuration not stated)?
TAAR1 antagonist: 6; TAAR1 agonist: 1; m5-HT2A agonist: 1

How did COc1cc(OC)c(OC)cc1CCC(C)NCCC(c1ccccc1)c1ccccc1 (configuration not stated) do in these assays?
TAAR1 antagonist: 23; MC4R antagonist: 7; TAAR1 agonist: 52*; MC4R ag barr: 1; Beta2AR agonist: 28; m5-HT2A agonist: 4; TAAR1 ag conf: 48*; Ga16 ag counter: 19*; TAAR1 desens: 39; Ga16 antag count: 25*

What do the screens show for `COc1cc(/C=C2\SC(=Nc3ccc(Cl)c(C(=O)O)c3)NC2=O)c(Br)c(Br)c1O`?
TAAR1 antagonist: 76*; MC4R antagonist: -1; TAAR1 agonist: 98*; MC4R ag barr: 0; Beta2AR agonist: 3; m5-HT2A agonist: -2; TAAR1 ag conf: 49*; Ga16 ag counter: 58*; TAAR1 desens: 57*; Ga16 antag count: 70*

How did CC(C)C[C@H]1CN=C(Nc2ccccc2)N1CCC1CCCCC1 do in these assays?
TAAR1 antagonist: 8; MC4R antagonist: 6; TAAR1 agonist: 44*; MC4R ag barr: 0; Beta2AR agonist: -4; m5-HT2A agonist: -8; TAAR1 ag conf: 55*; Ga16 ag counter: 22*; TAAR1 desens: 27; Ga16 antag count: 19

What do the screens show for `Nc1nnc(SCC(=O)OCC(=O)Nc2ccc(Br)cc2F)s1`?
TAAR1 antagonist: -4; MC4R antagonist: 18; TAAR1 agonist: 11; MC4R ag barr: -1; Beta2AR agonist: 10; m5-HT2A agonist: -1

How did CNCc1cc(Br)c(OCC(=O)Nc2ccccc2OC)c(OC)c1 do in these assays?
TAAR1 antagonist: 0; MC4R antagonist: 1; TAAR1 agonist: 5; MC4R ag barr: -1; Beta2AR agonist: 5; m5-HT2A agonist: -5

What do the screens show for `COCCNC(=S)N(C)[C@H]1C[C@H]2c3[nH]c4c(-c5ccccc5)cccc4c3CCN2C[C@H]1[C@H](C)O`?
TAAR1 antagonist: -6; TAAR1 agonist: 3

How did CC[C@]1(C(=O)OC)[C@H]2C(=O)N(C)C(=O)[C@H]2[C@H]2CN=C(SCc3ccc(C#N)cc3)N21 do in these assays?
TAAR1 antagonist: -21; MC4R antagonist: -4; TAAR1 agonist: 3; MC4R ag barr: 1; Beta2AR agonist: -1; m5-HT2A agonist: -3

Results for O=C(NNC(=S)NC(=O)C12CC3CC(CC(C3)C1)C2)c1ccncc1 ?
TAAR1 antagonist: 93*; MC4R antagonist: 0; TAAR1 agonist: 155*; MC4R ag barr: -4; Beta2AR agonist: 3; m5-HT2A agonist: -15; TAAR1 ag conf: 122*; Ga16 ag counter: 103*; TAAR1 desens: 72*; Ga16 antag count: 55*

What do the screens show for `CCN1C(=O)[C@H]2[C@@H](c3ccc(C)cc3)N[C@]3(CCCN(Cc4ccco4)C3=O)[C@H]2C1=O`?
TAAR1 antagonist: -6; MC4R antagonist: -1; TAAR1 agonist: 1; MC4R ag barr: 0; m5-HT2A agonist: 14

How did CC1(c2ccc(OC(F)F)cc2)NC(=O)N(CC(=O)Nc2cccnc2Cl)C1=O (configuration not stated) do in these assays?
TAAR1 antagonist: 73*; MC4R antagonist: 5; TAAR1 agonist: 129*; MC4R ag barr: -2; Beta2AR agonist: -2; m5-HT2A agonist: 2; TAAR1 ag conf: 131*; Ga16 ag counter: 86*; TAAR1 desens: 78*; Ga16 antag count: 40*

What do the screens show for `CN(C(=O)c1cccc(NC(=O)Cc2ccc(NC(=O)C3CCN(C(=O)C4CCC4)CC3)cc2)c1)C1CCCCC1`?
TAAR1 antagonist: 4; MC4R antagonist: -1; TAAR1 agonist: 3; MC4R ag barr: -1; Beta2AR agonist: -5; m5-HT2A agonist: 9

Results for Cc1cc(C)c2c(c1)/C(=N/NC(=O)c1cc(C)oc1C)CCC2 ?
TAAR1 antagonist: -9; MC4R antagonist: 4; TAAR1 agonist: 82*; MC4R ag barr: 3; Beta2AR agonist: 11; m5-HT2A agonist: 0; TAAR1 ag conf: 20; Ga16 ag counter: 2; TAAR1 desens: 19; Ga16 antag count: 5

Results for CCCCNC(=S)N/N=C1\C(=O)c2cccc3cccc1c23 ?
TAAR1 antagonist: 9; MC4R antagonist: 8; TAAR1 agonist: 4; MC4R ag barr: -1; Beta2AR agonist: -5; m5-HT2A agonist: 2

How did Cc1c(Br)c([N+](=O)[O-])nn1CC(=O)N1CCc2ccccc2C1 do in these assays?
TAAR1 antagonist: -22; MC4R antagonist: 5; TAAR1 agonist: 63*; MC4R ag barr: -2; Beta2AR agonist: 0; m5-HT2A agonist: 1; TAAR1 ag conf: 60*; Ga16 ag counter: 2; TAAR1 desens: 15; Ga16 antag count: 7

What do the screens show for `CSc1nc(N2CCN(Cc3ccc4c(c3)OCO4)CC2)c2ccccc2n1`?
MC4R antagonist: 6; MC4R ag barr: 0; Beta2AR agonist: 3; m5-HT2A agonist: -6

Results for O=C(Nc1ccccc1C(=O)NCCc1ccccc1)c1ccco1 ?
TAAR1 antagonist: 43; MC4R antagonist: 8; TAAR1 agonist: 60*; MC4R ag barr: -1; Beta2AR agonist: -5; m5-HT2A agonist: -1; TAAR1 ag conf: 69*; Ga16 ag counter: 5; TAAR1 desens: 60*; Ga16 antag count: 24*

What do the screens show for `CC1Nc2ncnc(N3CCc4ccccc4C3)c2N(Cc2ccc(Br)cc2)C1=O` (configuration not stated)?
TAAR1 antagonist: 32; MC4R antagonist: 15; TAAR1 agonist: 83*; MC4R ag barr: -2; Beta2AR agonist: 0; m5-HT2A agonist: -4; TAAR1 ag conf: 33; Ga16 ag counter: 2; TAAR1 desens: 4; Ga16 antag count: 13

How did COc1cccc(CN(C)C(=O)c2ccc(S(=O)(=O)Nc3ccccc3F)cc2)c1OC do in these assays?
TAAR1 antagonist: 6; MC4R antagonist: 4; TAAR1 agonist: 1; MC4R ag barr: -1; Beta2AR agonist: 0; m5-HT2A agonist: 3
